We go through 97 compounds from ChEMBL document CHEMBL4513216, “Probing the Open Global Health Chemical Diversity Library for Multistage-Active Starting Points for Next-Generation Antimalarials” (ACS Infect Dis, 2020).

A short description of this data set: Toxicity liver stage against HepG2, at 10uM. Further details: test concentration 10 uM, cell line HepG2-A16-CD81EGFP. Conditions: human, HepG2-A16-CD81EGFP cells; read-out: INHIBITION
It counts as cell-based. The essentials: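 Uninfected HepG2-A16-CD81EGFP cells, 3 × 10^3 per well, 1536-well, plated on prespotted compound at 10 μM final, parasite-free screening media added to match infected plates; puromycin 10 μM positive, DMSO 0.5% negative; run in parallel with 48 h PbLuc assay at 37 °C, 5% CO2; viability by CellTiter-Glo luminescence, normalized to controls.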
Regarding `O=C(O)C[C@@H]1CCN(C(=O)c2cccs2)C[C@@H]1CCN1CCCCC1`, the cytotoxicity at 10 µM was 2.4%.

Regarding `Cn1cc(NC(=O)CNC(=O)N2CCN(c3ccc(F)cc3)CC2)cn1`, the cytotoxicity at 10 µM was determined as 2.27%.

For `Cc1cc(O)cc(=O)n1CCCC(=O)Nc1n[nH]c2ccccc12`, the cytotoxicity at 10 µM is -10.6%.

As for `COCCn1ccc2c(NC(=O)c3n[nH]c4c3CCC4)cccc21`, the cytotoxicity at 10 µM was -1.6%.

As to `COc1ccc(S(=O)(=O)NCC(c2cccn2C)N(C)C)cc1F` (configuration not stated), the cytotoxicity at 10 µM was -0.418%.

Consider `CC(O)(CNC(=O)c1c(F)cccc1Cl)C1CC1` (configuration not stated), for which the cytotoxicity at 10 µM is -8.87%.

Turning to `CN(C)CC(=O)N1CCC2(CCN(Cc3cccc(F)c3)CC2)C1`, the cytotoxicity at 10 µM amounted to 1.11%.

As to `CC(C)COCC1CN(Cc2ccoc2)Cc2ncn(C)c21` (configuration not stated), the cytotoxicity at 10 µM was found to be 4.53%.

For `CS(=O)(=O)N1CCc2nc(NC(=O)Nc3c(F)cccc3F)sc2C1`, the cytotoxicity at 10 µM is -10.4%.

For `CCC(=O)N1CCC(c2nc3ccc(NC(C)C)cn3n2)CC1`, the cytotoxicity at 10 µM was -10.2%.

Turning to `CCC(CCNC(=O)c1cc(C2CC2)nc2c1cnn2C)n1cccn1` (configuration not stated), the cytotoxicity at 10 µM worked out at 2.04%.

As to `COCC(=O)N1CCC(c2c(C(=O)N(C)C)sc3ncccc23)C1` (configuration not stated), the cytotoxicity at 10 µM is 1.55%.

`CN(CC1(C)COC1)C(=O)c1cc(-c2cnn(C)c2)nc2ccccc12`: the cytotoxicity at 10 µM came to 0.89%.

As to `Cc1c[nH]nc1C1CCN(c2cnccn2)C1` (configuration not stated), the cytotoxicity at 10 µM is 5.3%.

Consider `CC(=O)N1CCOC(c2nc(N(C)C)ncc2-c2cccc(F)c2)C1` (configuration not stated), for which the cytotoxicity at 10 µM was -27.5%.

On to `CC(=O)NCC(=O)N1CCC(c2cncc(Oc3cccnc3)n2)CC1`, for which the cytotoxicity at 10 µM is -19.5%.

Regarding `CS(=O)(=O)c1snnc1C1CCCN(Cc2ccncc2)C1` (configuration not stated), the cytotoxicity at 10 µM is -11.5%.

Take `CN(CC1(O)CCCN(c2ccccn2)C1)C(=O)Cc1ccsc1` (configuration not stated): the cytotoxicity at 10 µM is -1.11%.

`Cn1ccc(C(=O)Nc2nccn2Cc2ccccc2Cl)cc1=O`: the cytotoxicity at 10 µM is -1.92%.

As to `CCC(NC(=O)NCc1nncn1CC)c1ccc(OC)cc1` (configuration not stated), the cytotoxicity at 10 µM turned out to be 1.97%.

As to `COc1ccccc1CC1CCCN1C(=O)c1cn[nH]c1C` (configuration not stated), the cytotoxicity at 10 µM was found to be 0.58%.

In the case of `Cc1ccc(NC(=O)N2CC[C@@H](O)C2)c(-c2nc(C3CC3)no2)c1`, the cytotoxicity at 10 µM was -4.16%.

In the case of `Cc1nn(CC(=O)NCC2(C(N)=O)CCOCC2)c(C)c1Cl`, the cytotoxicity at 10 µM is 2.83%.

Consider `CC(C)CCC(=O)NC(C#N)CC(C)C` (configuration not stated), for which the cytotoxicity at 10 µM worked out at 2.53%.

Consider `O=S(=O)(c1ccc(Cl)s1)N1CCCn2ncnc21`, for which the cytotoxicity at 10 µM was -3.06%.

As to `CCOCC(=O)N(C)Cc1nc(C(F)(F)F)cs1`, the cytotoxicity at 10 µM is 2.49%.

As to `Cc1nc(CSc2ccc(C(F)(F)F)cn2)no1`, the cytotoxicity at 10 µM is -3.38%.

Take `Cn1ncc(C(=O)OCC2CCN(c3ccccc3)C2)c1C(F)F` (configuration not stated): the cytotoxicity at 10 µM was -5.44%.

`CC(C(=O)Nc1ccnn1C(C)C)N1CCN(Cc2ccon2)CC1` (configuration not stated): the cytotoxicity at 10 µM was 0.72%.

In the case of `NC(=O)NC(=O)Cn1ccc2sccc2c1=O`, the cytotoxicity at 10 µM was found to be 0.354%.

For `COc1ncccc1NC(=O)N1CCCC1c1cc(C)no1` (configuration not stated), the cytotoxicity at 10 µM is -9.66%.

Consider `OC(CN(Cc1ccccc1)Cc1cscn1)c1cccs1` (configuration not stated), for which the cytotoxicity at 10 µM came to 4.74%.

Turning to `Cc1ccsc1CNCc1c(C(C)C)nn(C)c1N1CCOCC1`, the cytotoxicity at 10 µM was found to be 8.42%.

On to `Cc1cc(N2CCC(NCCOc3ccccc3)CC2)nc(C)n1`, for which the cytotoxicity at 10 µM was -6.11%.

Take `COc1ccccc1C(=O)Nc1c(C)cnn1CC1CC1`: the cytotoxicity at 10 µM was -3.47%.

Take `Cn1cc(N2CCCC(SCc3ccco3)C2=O)cn1` (configuration not stated): the cytotoxicity at 10 µM stood at 17.3%.

With `CC(C)c1ccc(NC(=O)c2ncc(C(N)=O)cc2Cl)cc1`, the cytotoxicity at 10 µM was -1.85%.

As for `COc1ccccc1NC(=O)NCc1cn[nH]c1`, the cytotoxicity at 10 µM stood at 16.9%.

Consider `Cc1ccc(CCCC(=O)N2CCCC(CS(N)(=O)=O)C2)s1` (configuration not stated), for which the cytotoxicity at 10 µM was determined as 17.9%.

Take `COCCC1(CNC(=O)NCC2CN(C)CCN2C)CCC1` (configuration not stated): the cytotoxicity at 10 µM worked out at 6.35%.

Turning to `CC(=O)N1CCCC(C(=O)NCCc2ccc(F)c(Br)c2)C1` (configuration not stated), the cytotoxicity at 10 µM amounted to 4.64%.

On to `OCCN(Cc1nc(-c2ccc3c(c2)OCO3)no1)CC1CC1`, for which the cytotoxicity at 10 µM amounted to 8.37%.

With `Cc1nc(Cn2c3c(ccc2=O)CC(N)CC3)cs1` (configuration not stated), the cytotoxicity at 10 µM came to 1.88%.

As to `COCCN1CCN(S(=O)(=O)C2CC2)Cc2cccnc21`, the cytotoxicity at 10 µM amounted to 4.73%.

Regarding `CCOCC1CC2(CCN(C(=O)c3cscn3)CC2)CO1` (configuration not stated), the cytotoxicity at 10 µM is 2.42%.

Regarding `Cc1ccc(N2CCC3(CCN(C(=O)c4ccsc4)CC3)CC2)nn1`, the cytotoxicity at 10 µM is 2.19%.

For the compound `Cn1cccc1C(=O)N1CCn2cc(CNC(=O)CC3CC3)nc2C1`, the cytotoxicity at 10 µM is 3.11%.

Take `CCc1noc(CN(CC)Cc2cc3ccc(C)cc3[nH]c2=O)n1`: the cytotoxicity at 10 µM worked out at 0.417%.

Consider `CC(C)n1cnnc1CN(C)C1CCCNC1` (configuration not stated), for which the cytotoxicity at 10 µM was found to be 6.9%.

In the case of `COC(=O)C1CCCCN1C(=O)c1cn(C/C=C/c2ccccc2)nn1` (configuration not stated), the cytotoxicity at 10 µM is 3.98%.

In the case of `CCn1c(C2CCN(C(=O)c3cc(CC(C)C)no3)CC2)nn(C)c1=O`, the cytotoxicity at 10 µM is -2.51%.

`Cc1nc(O)cc(C2CCN(C(=O)c3[nH]nc4c3CC(C)CC4)CC2)n1` (configuration not stated): the cytotoxicity at 10 µM amounted to 3.06%.

Consider `CCn1cc(CN2CCCC(c3[nH]ncc3-c3ccc(F)cc3)C2)cn1` (configuration not stated), for which the cytotoxicity at 10 µM amounted to 1.63%.

With `CCC(CO)N(C/C(C)=C/c1ccco1)Cc1ccco1` (configuration not stated), the cytotoxicity at 10 µM is -3.41%.

In the case of `COCC[C@]1(O)CCN(C(=O)C2CCN(C3CCCC3)CC2)C[C@H]1C`, the cytotoxicity at 10 µM was -0.292%.

With `O=C(NCCc1cccs1)N1CCCC2(CCC(=O)N(C3CC3)C2)C1` (configuration not stated), the cytotoxicity at 10 µM is -7.82%.

Consider `C[C@@H]1CN(S(=O)(=O)N2CCCC2)C[C@@]1(O)C1CC1`, for which the cytotoxicity at 10 µM is -5.07%.

With `N[C@H]1CN(C(=O)c2ccc3[nH]c(CO)nc3c2)C[C@@H]1c1ccccc1`, the cytotoxicity at 10 µM is -1.82%.

As for `CCn1c(CC2CCN(C(=O)C3COCCO3)CC2)nn(C)c1=O` (configuration not stated), the cytotoxicity at 10 µM is -0.525%.

Take `Cc1cc(N2CCC3(CC2)C(C(=O)O)CC(=O)N3C)nc2ccccc12` (configuration not stated): the cytotoxicity at 10 µM is -1.6%.

For `O=C1NC(C(=O)NCc2cccnc2Oc2ccc(F)cc2F)CO1` (configuration not stated), the cytotoxicity at 10 µM was -1.32%.

Turning to `CC(c1ccccn1)N(C)Cc1cccc(C(=O)Nc2nccn2C)c1` (configuration not stated), the cytotoxicity at 10 µM stood at 14.6%.

Regarding `CC(Nc1nc(-c2ccccc2)nc2c1CCNCC2)c1nccs1` (configuration not stated), the cytotoxicity at 10 µM was 2.49%.

`O=S(=O)(Cc1ccccc1Cl)NCCCN1CCCC1`: the cytotoxicity at 10 µM was -4.54%.

Turning to `CSc1cccc(CN(C)C(=O)c2ccc(C3CCCNC3)cc2)c1` (configuration not stated), the cytotoxicity at 10 µM is -3.07%.

On to `CCn1c(N)nc2cc(C(=O)NCCc3ccccc3C)cnc21`, for which the cytotoxicity at 10 µM was -10.8%.

Consider `CC(C(=O)Nc1ccc(N2CCCC2)nc1)n1cccn1` (configuration not stated), for which the cytotoxicity at 10 µM is -17.1%.

With `CCC(NC(=O)C1CC1)c1ccccc1OCC(=O)N1CCCC1` (configuration not stated), the cytotoxicity at 10 µM is -9.16%.

`O=C(CCCc1ccccn1)N1CCCC(n2cccn2)C1` (configuration not stated): the cytotoxicity at 10 µM was -10.7%.

In the case of `CN1CCC(N(C)C(=O)c2cnc3c(cnn3C3CCCC3)c2)CC1`, the cytotoxicity at 10 µM was -26.9%.

As to `O=C(c1ccc(-n2cnnc2)cc1)N1CCCC(n2ccnc2)C1` (configuration not stated), the cytotoxicity at 10 µM was -10.7%.

For the compound `CCOCC(O)CN1CCN(C(=O)c2cccc(CC#N)c2)CC1` (configuration not stated), the cytotoxicity at 10 µM was -16.4%.

In the case of `COc1c(C)cnc(CN2CCOC(CNc3cccnn3)C2)c1C` (configuration not stated), the cytotoxicity at 10 µM is -10.5%.

As for `Cc1cnc(CN2CCCC2c2noc(C(C)C)n2)cn1` (configuration not stated), the cytotoxicity at 10 µM was -15.1%.

On to `CC(C(=O)NCc1ccc(N2CCCCC2)nc1)S(C)(=O)=O` (configuration not stated), for which the cytotoxicity at 10 µM was -8.81%.

As to `c1ccc2oc(CCCN3CCCC3c3noc(C4CC4)n3)nc2c1` (configuration not stated), the cytotoxicity at 10 µM is -13.5%.

Turning to `Cn1nc2c(cc1=O)CN(Cc1coc(-c3cccc(F)c3)n1)CC2`, the cytotoxicity at 10 µM was -12.6%.

For the compound `O=C(c1cc2cc(I)ccc2[nH]1)N1CCC(Nc2cccnn2)CC1`, the cytotoxicity at 10 µM is -8.12%.

Consider `CC(=O)N(Cc1ncc(C)o1)C1CCN(Cc2ccccc2C#N)C1` (configuration not stated), for which the cytotoxicity at 10 µM is -15.5%.

Consider `CC(C)c1nc(C2CCCN(C(=O)c3nccn4ccnc34)C2)no1` (configuration not stated), for which the cytotoxicity at 10 µM was -12.7%.

Consider `CCc1nnc(C2Cc3ccccc3CN2Cc2nc(C)no2)o1` (configuration not stated), for which the cytotoxicity at 10 µM was -7.78%.

Take `CN(C)c1cc(CNC(=O)c2cccnc2O)ccn1`: the cytotoxicity at 10 µM is -5.26%.

As for `CCOc1ccccc1-c1noc(CN2CCOC(CN(C)C)C2)n1` (configuration not stated), the cytotoxicity at 10 µM was -5%.

As for `O=C(c1ccc(Cl)c(Cl)c1)N1CCCC(n2cncn2)C1` (configuration not stated), the cytotoxicity at 10 µM was -5.16%.

Regarding `Cc1cc(C)c(N(CC(O)CNCc2ccco2)S(C)(=O)=O)c(C)c1` (configuration not stated), the cytotoxicity at 10 µM is -12.5%.

As to `CN(C)[C@@H]1CCN(c2ncc(F)cn2)[C@H]1Cc1cccnc1`, the cytotoxicity at 10 µM is 2.53%.

As to `CCOC(=O)CN1CC(c2nc(-c3ccsc3)no2)C1`, the cytotoxicity at 10 µM is -12.3%.

For `CNC(=O)CN1CC[C@H]2CN(C(=O)c3cccn3C)C[C@H]2C1`, the cytotoxicity at 10 µM came to 2.31%.

Consider `CN(C)CCN1C(=O)CCC12CCCN(C(=O)N(C)C)CC2` (configuration not stated), for which the cytotoxicity at 10 µM came to 4.56%.

As to `O=C(NCc1ccco1)[C@H]1C[C@@H]2CCN(c3ncccn3)C[C@H]2O1`, the cytotoxicity at 10 µM is 7.1%.

Take `CN1CCOC2(CCCN(C(=O)C3CCCCC3)C2)C1` (configuration not stated): the cytotoxicity at 10 µM was -6.66%.

Regarding `CC(=O)N1CCC(c2nc3ccc(NC4CCC4)cn3n2)CC1`, the cytotoxicity at 10 µM is -107%.

`O=C(C1CC1)N1CCC2(CCN2Cc2ccc(F)cc2)C1` (configuration not stated): the cytotoxicity at 10 µM worked out at 1.55%.

As for `O=C(c1n[nH]c2c1CN(C1CCOC1)CC2)N1CCOCC1` (configuration not stated), the cytotoxicity at 10 µM amounted to 4.88%.

As for `CN(C)C(=O)CN1C(=O)CCC12CCN(Cc1cccs1)CC2`, the cytotoxicity at 10 µM is -2.6%.

For `O=C1CC2(CCN(CC3CCOC3)CC2)c2ccccc2N1CC1CC1` (configuration not stated), the cytotoxicity at 10 µM was -9.61%.

Consider `O=C(N[C@@H]1C[C@@H]2CC[C@H]1C2)C1(Oc2ccc(Cl)cc2)CCNCC1`, for which the cytotoxicity at 10 µM was -5.26%.
